From ChEMBL document CHEMBL4138058, “Design and synthesis of novel selective estrogen receptor degradation inducers based on the diphenylheptane skeleton” (Medchemcomm, 2017)

Tests used:
Format in all cases: cell-based
[1] = molecular target: T1, Estrogen receptor (Homo sapiens) (UniProt P03372); assay: Downregulation of ERalpha expression in human MCF7 cells after 6 hrs by Western blot method
T1 sequence (whole entry): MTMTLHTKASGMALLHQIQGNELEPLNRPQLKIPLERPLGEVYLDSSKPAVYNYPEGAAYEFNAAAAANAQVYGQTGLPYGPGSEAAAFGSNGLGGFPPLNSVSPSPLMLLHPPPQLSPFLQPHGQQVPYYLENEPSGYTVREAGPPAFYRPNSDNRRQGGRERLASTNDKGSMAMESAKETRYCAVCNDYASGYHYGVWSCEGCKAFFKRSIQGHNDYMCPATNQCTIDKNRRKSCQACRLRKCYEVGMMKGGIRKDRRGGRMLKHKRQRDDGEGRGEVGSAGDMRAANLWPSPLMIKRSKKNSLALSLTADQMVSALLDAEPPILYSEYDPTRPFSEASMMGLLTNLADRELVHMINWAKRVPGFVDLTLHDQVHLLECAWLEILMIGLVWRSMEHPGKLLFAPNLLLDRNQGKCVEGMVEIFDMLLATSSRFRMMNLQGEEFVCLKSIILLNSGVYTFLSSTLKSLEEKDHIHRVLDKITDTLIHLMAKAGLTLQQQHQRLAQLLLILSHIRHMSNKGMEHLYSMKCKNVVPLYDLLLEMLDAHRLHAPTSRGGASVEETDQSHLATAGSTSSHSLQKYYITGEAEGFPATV
Method in brief: (§1)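 MCF-7 cells kept in DMEM with 10% FBS, kanamycin and 10 μg/mL insulin, then exposed to compounds for 6 h. Lysates made in SDS buffer (0.1 M Tris-HCl pH 8.0, 10% glycerol, 1% SDS), boiled, BCA-normalized and run on SDS-PAGE. Blots probed with anti-ERα, AR, AhR or VDR and β-actin or lamin B. Chemiluminescence quantified as target/loading-protein ratio; means ± S.E., n=3.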

[2] = molecular target: T1, Estrogen receptor (Homo sapiens); assay: Downregulation of ERalpha expression in human MCF7 cells at 3 uM after 6 hrs by Western blot method relative to beta-actin; method in brief: as §1
[3] = molecular target: T1, Estrogen receptor (Homo sapiens); assay: Downregulation of ERalpha expression in human MCF7 cells at 1 uM after 6 hrs by Western blot method relative to lamin B; method in brief: as §1
[4] = molecular target: T1, Estrogen receptor (Homo sapiens); assay: Downregulation of ERalpha expression in human MCF7 cells at 3 uM after 6 hrs by Western blot method relative to lamin B; method in brief: as §1
[5] = molecular target: T2, Vitamin D3 receptor (Homo sapiens) (UniProt P11473); assay: Downregulation of VDR expression in human MCF7 cells at 1 uM after 6 hrs by Western blot method relative to lamin B; method in brief: as §1
T2 sequence (whole entry): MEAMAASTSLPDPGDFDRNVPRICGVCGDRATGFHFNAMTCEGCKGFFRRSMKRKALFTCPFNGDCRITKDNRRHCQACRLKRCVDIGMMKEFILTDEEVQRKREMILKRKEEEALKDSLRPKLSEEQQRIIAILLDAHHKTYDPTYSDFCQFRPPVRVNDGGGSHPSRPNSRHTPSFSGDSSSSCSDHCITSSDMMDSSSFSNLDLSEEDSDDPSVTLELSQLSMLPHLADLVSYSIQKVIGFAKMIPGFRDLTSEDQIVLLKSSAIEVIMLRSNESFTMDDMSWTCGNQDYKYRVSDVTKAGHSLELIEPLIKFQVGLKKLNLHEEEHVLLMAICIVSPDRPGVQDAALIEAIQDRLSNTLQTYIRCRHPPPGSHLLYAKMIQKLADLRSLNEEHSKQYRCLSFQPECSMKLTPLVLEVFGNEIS

[6] = molecular target: T3, Aryl hydrocarbon receptor (Homo sapiens, UniProt P35869); assay: Downregulation of AhR expression in human MCF7 cells at 1 uM after 6 hrs by Western blot method relative to lamin B; conditions: mcf7, 6 h; method in brief: as §1
T3 sequence (P35869 whole entry): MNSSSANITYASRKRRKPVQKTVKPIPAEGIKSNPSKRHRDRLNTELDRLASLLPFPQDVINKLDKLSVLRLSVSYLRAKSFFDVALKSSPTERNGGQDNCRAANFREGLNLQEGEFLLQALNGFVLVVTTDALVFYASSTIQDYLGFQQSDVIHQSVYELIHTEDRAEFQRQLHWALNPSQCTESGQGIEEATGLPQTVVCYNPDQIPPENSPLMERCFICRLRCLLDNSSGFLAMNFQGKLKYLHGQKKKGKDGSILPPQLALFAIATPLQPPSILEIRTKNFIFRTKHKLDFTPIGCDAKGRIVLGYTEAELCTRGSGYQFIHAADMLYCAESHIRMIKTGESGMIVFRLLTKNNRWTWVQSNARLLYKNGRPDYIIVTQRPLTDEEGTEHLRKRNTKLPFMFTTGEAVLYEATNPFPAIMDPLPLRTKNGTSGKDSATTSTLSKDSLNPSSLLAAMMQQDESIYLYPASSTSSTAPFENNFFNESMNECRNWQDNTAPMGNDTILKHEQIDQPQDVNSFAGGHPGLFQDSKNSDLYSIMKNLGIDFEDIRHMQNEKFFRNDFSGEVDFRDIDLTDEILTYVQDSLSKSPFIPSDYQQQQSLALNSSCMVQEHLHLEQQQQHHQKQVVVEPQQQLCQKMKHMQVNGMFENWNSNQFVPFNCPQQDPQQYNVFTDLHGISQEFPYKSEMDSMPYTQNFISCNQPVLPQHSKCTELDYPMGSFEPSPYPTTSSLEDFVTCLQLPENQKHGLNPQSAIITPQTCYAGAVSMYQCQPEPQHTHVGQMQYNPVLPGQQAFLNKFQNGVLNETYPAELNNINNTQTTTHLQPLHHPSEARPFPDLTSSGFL

[7] = molecular target: T2, Vitamin D3 receptor (Homo sapiens); assay: Downregulation of VDR expression in human MCF7 cells at 10 uM after 6 hrs by Western blot method relative to lamin B; method in brief: as §1
[8] = molecular target: T3, Aryl hydrocarbon receptor; assay: Downregulation of AhR expression in human MCF7 cells at 3 uM after 6 hrs by Western blot method relative to lamin B; conditions: mcf7, 6 h; method in brief: as §1
[9] = molecular target: T3, Aryl hydrocarbon receptor; assay: Downregulation of AhR expression in human MCF7 cells at 10 uM after 6 hrs by Western blot method relative to lamin B; conditions: mcf7, 6 h; method in brief: as §1
[10] = molecular target: T1, Estrogen receptor (Homo sapiens); assay: Downregulation of ERalpha expression in human MCF7 cells at 3 uM after 6 hrs in presence of proteasome inhibitor MG132 by Western blot method relative to lamin B; method in brief: as §1
[11] = molecular target: T1, Estrogen receptor (Homo sapiens); assay: Downregulation of ERalpha expression in human MCF7 cells at 10 uM after 6 hrs in presence of proteasome inhibitor MG132 by Western blot method relative to lamin B; method in brief: as §1
[12] = molecular target: T2, Vitamin D3 receptor (Homo sapiens); assay: Downregulation of VDR expression in human MCF7 cells at 1 uM after 6 hrs in presence of proteasome inhibitor MG132 by Western blot method relative to lamin B; method in brief: as §1
[13] = molecular target: T3, Aryl hydrocarbon receptor; assay: Downregulation of AhR expression in human MCF7 cells at 1 uM after 6 hrs in presence of proteasome inhibitor MG132 by Western blot method relative to lamin B; conditions: mcf7, 6 h; method in brief: as §1
[14] = molecular target: T3, Aryl hydrocarbon receptor; assay: Downregulation of AhR expression in human MCF7 cells at 3 uM after 6 hrs in presence of proteasome inhibitor MG132 by Western blot method relative to lamin B; conditions: mcf7, 6 h; method in brief: as §1
[15] = molecular target: T3, Aryl hydrocarbon receptor; assay: Downregulation of AhR expression in human MCF7 cells at 10 uM after 6 hrs in presence of proteasome inhibitor MG132 by Western blot method relative to lamin B; conditions: mcf7, 6 h; method in brief: as §1

Activity [1]: Dose-dependent effect
Activity [2]: 57%
Activity [3]: 58 to 76%
Activity [4]: 47 to 59%
Activity [5]: 100%
Activity [6]: 87%
Activity [7]: 80%
Activity [8]: 80%
Activity [9]: 81%
Activity [10]: 101%
Activity [11]: 105%
Activity [12]: 98%
Activity [13]: 105%
Activity [14]: 99%
Activity [15]: 107%
Structure (SMILES): CCCCCCCCCCNCCOc1ccc(C(CCC)(CCC)c2ccc(O)c(C)c2)cc1C
